# A selection: hits, their analogues and other compounds. The true share with any hit is near 2.9%.
# DNA FID counter: compounds displacing fluorescent DNA intercalator, primary screen, artefact control for HCV NS3 helicase inhibitor project, biochemical, FID fluorescence; inhibition, % at 7.9 µM; AID 1845, 2009; DNA fluorescent intercalator displacement; 290,000 tested, 0.17% active; in the data active = inhibition above about 37%;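 also: 0% = vehicle and 100% = reference compound; higher means more ethidium bromide displaced from hairpin DNA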
# UBC9 SUMO inh: inhibitors of in vitro SUMOylation cascade, primary screen, biochemical, HTRF, uHTS. SUMO-conjugating enzyme UBC9 (Homo sapiens), P63279. HTRF SUMOylation assay, SAE1/SAE2 + UBC9. inhibition, % at 35 µM. 290,000 tested, 0.36% active. AID 2006, 2009; in the data active = inhibition above about 50%, passing the limit was not always enough
# Target sequence (P63279 whole entry, looked up): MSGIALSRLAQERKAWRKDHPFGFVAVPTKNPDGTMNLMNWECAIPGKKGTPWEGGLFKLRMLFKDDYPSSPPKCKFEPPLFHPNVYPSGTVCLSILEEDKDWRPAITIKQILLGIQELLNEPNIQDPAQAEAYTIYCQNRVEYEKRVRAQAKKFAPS
# Mot1-301 SUMO: yeast Mot1-301 growth rescue at high temperature, primary screen, SUMOylation pathway inhibitor project, S. cerevisiae, ATP luminescence, 38.5C; S. cerevisiae Mot1-301 growth rescue; percent above DMSO median, 100 means doubled; growth rescue, % at 18.8 µM; 320,000 tested, 1% active;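 active = every valid replicate shows activation above 250% relative to neutral control wells; inactive = the rest, any valid replicate at or below 250%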;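 also: OY570 slx delta 5 strain wells were the positive control but not used for scaling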
# VIM-2 inh: VIM-2 metallo-beta-lactamase inhibitors, primary screen, biochemical, epi-absorbance readout, Pseudomonas aeruginosa enzyme; purified VIM-2, nitrocefin hydrolysis, epi-absorbance fluorescence; inhibition, % at 5.6 µM; 290,000 tested, 0.89% active; AID 1527, 2009;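 active = inhibition above the mean of all tested compounds plus 3 SD, cutoff set per screening run, cut at about 7.5% in these data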;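 also: red hydrolysis product quenches plate fluorescence so inhibitors raise well fluorescence; 0% = enzyme with DMSO and 100% = DMSO without enzyme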
# NALP1 inh: NALP1 inflammasome inhibitors in reconstituted yeast, colorimetric, S. cerevisiae, triplicate retest; S. cerevisiae NALP1/ASC/caspase-1 growth, X-gal OD620, 72 h; inhibition, % at 10 µM; 280,000 tested, 0.61% active; AID 2071, 2009; in the data active = inhibition mostly above about 24%, no sharp cut-off; inactive = mostly below about 32%
# IMP-1 inhibitor: IMP-1 metallo-beta-lactamase inhibitors, primary screen, biochemical, epi-absorbance readout, Pseudomonas aeruginosa enzyme; 290,000 tested, 0.45% active; purified IMP-1, nitrocefin hydrolysis, epi-absorbance fluorescence; metallo-beta-lactamase IMP-1 (Pseudomonas aeruginosa); inhibition, % at 5.6 µM;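 active = inhibition above the mean plus 3 SD of all compounds in the same screening run, cut at about 4.5% in these data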;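 also: 0% = IMP-1 with DMSO and 100% = DMSO wells lacking enzyme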
#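 System: Purified recombinant IMP-1 metallo-beta-lactamase enzyme | Measured by: Fluorescence quenching readout, ex 480/em 530 nm | Replication: Singlicate | Incubation: 15 min preincubation plus 25 min reaction at 25 °C | Evaluation: Percent inhibition from optical density relative to buffer-blank wells | Benchmarks: DMSO with and without IMP-1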
# * marks the source's active call; other numbers are inactive results; x = not tested or not shown.
SMILES,DNA FID counter,UBC9 SUMO inh,Mot1-301 SUMO,VIM-2 inh,NALP1 inh,IMP-1 inhibitor
O=C(CSc1ccccn1)Nc1ccc2c(c1)C(=O)c1ccccc1C2=O,8,38,-11,0,30,-3
O=C(c1ccc(F)cc1)N1CCN(C2CCC(c3ccccc3)CC2)CC1 (stereo not drawn),18,0,243,0,-6,-2
CCc1cccc(Nc2c3c(nc4ncnn24)CCC3)c1,-28,8,-4,9.9*,0,-4
COc1ccc(-c2nnc(SC)nc2-c2ccc(OC)c([N+](=O)[O-])c2)cc1[N+](=O)[O-],x,x,487,x,x,x
O=C(c1cn(-c2ccccc2)nc1-c1ccc(Cl)cc1)N1CCOCC1,-24,-15,331*,-3,20,-2
COc1ccccc1CNC(=O)CN1C(=O)COc2ccc(S(=O)(=O)NC3CCCC3)cc21,-29,4,0,0,-3,-1
O=C(Nc1ncccc1O)c1cccc(S(=O)(=O)N2CCCC2)c1,x,x,1,x,x,x
Nc1ccc2oc(-c3cccs3)nc2c1,4,56*,2,-1,22,-3
CCOC(=O)N1CCN(C(=O)c2ccccc2CCc2ccccc2)CC1,-32,-6,-9,-1,13,0
Cc1ccc(Cn2ncc3c(N4CCN(C5CCCC5)CC4)ncnc32)cc1,-9,15,17,-1,4,-1
COc1ccnc(Oc2ccc(F)cc2)c1C(=O)N/C=N/OCc1ccc(F)cc1,-11,10,4,2,-13,1
CCOc1ccc(N(C(=O)CNC(=O)c2cccs2)C(C(=O)NCC2CCCO2)c2ccc(OC)c(OC)c2)cc1 (stereo not drawn),-33,15,1,-1,2,-2
C=CCn1c(SCC(=O)N2CCN(C(=O)c3ccco3)CC2)nc2sc(CC)cc2c1=O,-31,15,-15,12*,17,-1
O=C(COC(=O)C1CC(=O)N(Cc2ccccc2)C1)Nc1ccc(Cl)cc1F (stereo not drawn),-11,7,-13,0,6,-2
CCC(C(=O)OCC(=O)N(CCOC)c1c(N)n(Cc2ccccc2)c(=O)[nH]c1=O)c1ccccc1 (stereo not drawn),-43,7,2,-2,33*,-2
Cc1c(C)c2ccc(O[C@@H]3O[C@H](CO)[C@H](O)[C@H](O)[C@H]3O)c(C)c2oc1=O,-4,3,-11,4,11,-5
Cn1nc(-c2ccc(OCC(=O)Nc3ccccc3)cc2)c2ccccc2c1=O,-17,2,10,9.3*,-4,-3
Cc1ccc(C(=O)NN2C(=O)/C(=C/c3cn(C)c4ccccc34)SC2=S)cc1,-2,-12,-3,-2,16,-3
CN1CCN(c2ccc(NC(=O)CSc3nnnn3-c3ccccc3Cl)cc2)CC1,37*,-1,-5,5,34,0
O=S(=O)(c1cccs1)N1CCN(c2ccccc2F)CC1,-18,3,335*,-1,-13,-3
Cc1ccc(OCC(=O)NNC(=O)C2CCCO2)c(C)c1 (stereo not drawn),-1,17,-6,-2,0,-3
Oc1c(/C=N/Nc2cccc3cccnc23)ccc2ccccc12,-3,66*,30,-4,30,-2
Cc1ccc(C#CC(C)(O)C(C)(C)C)cn1 (stereo not drawn),-8,17,-3,-1,2,-2
Cc1nn(C)c(C)c1S(=O)(=O)N(CC(=O)NCCCOC(C)C)c1ccc(C(C)C)cc1,-30,6,104,-2,-33,-4
Cc1ccc(N2C(=O)CC(Sc3ncn[nH]3)C2=O)cc1C (stereo not drawn),-13,8,-9,-3,40*,2
SMILES,DNA FID counter,UBC9 SUMO inh,Mot1-301 SUMO,VIM-2 inh,NALP1 inh,IMP-1 inhibitor
Cc1cc(/C=C2\SC(=O)N(C)C2=O)c(C)n1-c1ccc(O)cc1,-6,74*,19,4,15,-2
Cc1n[nH]c(=S)n1-c1ccc(Cl)cc1,17,8,15,0,-2,-4
Cc1ccc2cc(CN(CCCN(C)C)C(=S)NCc3ccccc3)c(=O)[nH]c2c1C,14,20,-5,9.8*,24,-2
OCC1CCCCN1C(=S)Nc1cccc(Cl)c1 (stereo not drawn),-2,4,47,-1,3,-2
NC(=O)C1CCN(S(=O)(=O)c2cccc(C(=O)O)c2)CC1,5,-8,130,0,-4,32*
Cc1ccc(C(=O)N/C(=C\c2ccco2)C(=O)NCCCn2ccnc2)cc1,3,9,62,-3,23,8.8*
O=C1CC2(CCN(C(=O)COc3ccccc3F)CC2)Oc2ccccc21,x,x,602*,x,x,x
CN(C)CCOc1nc(-c2ccccc2)nc2c1oc1ccccc12,26,-15,87,5,-21,1
Cc1ccc(S(=O)(=O)Nc2c(C)n(C)n(-c3ccccc3)c2=O)cc1C(=O)NCc1ccccc1,x,x,-5,x,x,x
COC(=O)c1cc(=O)n(Cc2ccc(OC)c(OC)c2)c(=Nc2ccc(F)cc2)s1,-5,-31,6,-2,40*,-1
Cc1cccc(C)c1NC(=O)COC(=O)c1ccc2c(c1)OCO2,-1,12,17,-2,-14,-2
O=C(N/N=C\C=C\c1ccc(Br)cc1)c1ccc2c(c1)OCO2,-10,16,13,0,9,25*
O=C(CSc1n[nH]c(=O)[nH]c1=O)Nc1ccc2c(c1)C(=O)c1ccccc1C2=O,8,88*,67,1,14,-1
CCn1cnc2c(cnn2-c2ccccc2)c1=O,-1,14,-9,2,36*,-1
CC(C)Cn1c(-c2ccncc2)n[nH]c1=S,-5,6,0,2,-11,-4
COCCn1c(-c2ccc(OC)cc2)cnc1SCC(=O)Nc1ccc(OC)cc1OC,-30,-15,9,-2,25,0
CC1CC(C)CN(C(=O)CSc2nc(Cc3cccs3)nc3ccccc23)C1 (stereo not drawn),-20,-7,-1,-2,33,-3
CN1CCN(C(=O)c2ccccc2NC(=O)CCN2C(=O)c3ccccc3C2=O)CC1,0,5,336*,-2,13,-7
Cc1ccc2nc(-c3ccc(N)cc3)sc2c1,-9,26,24,0,16,-1
C#CCN1c2ccccc2Sc2cccnc21,5,15,4,1,22,1
O=C(Nc1ncccc1O)c1cccc(S(=O)(=O)N2CCc3ccccc32)c1,-5,32,x,-4,34*,0
O=C(O)c1cc(O)c2c(c1)C(=O)c1cccc(O)c1C2=O,-85,32,-15,7,48,4.6*

# Assay outcomes: PubChem BioAssay, several laboratories
